We go through 15 compounds from ChEMBL document CHEMBL1123839, “5-Acyl-3-substituted-benzofuran-2(3H)-ones as potential antiinflammatory agents” (1987).

Holding throughout (format): functional
The species named for test [1] is Cavia porcellus. As to the kind of experiment: Tested for effect on the production of Lipoxygenase (LO) metabolite, 5,12-diHETE in guinea pig peritoneal polymorphonuclear neutrophils at 30 uM concentration. A digest of the protocol: (§1)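 Guinea pig peritoneal PMNs were incubated with [14C]arachidonic acid and stimulated with calcium ionophore A23187. Compounds were tested at 30 μM in 0.1 N NaOH–Krebs Ringer bicarbonate buffer. Radiolabeled cyclooxygenase and lipoxygenase products were identified by HPLC and GC-MS, separated by TLC and quantified by automatic scanning.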

For test [2], the species on record is Cavia porcellus. Description: Tested for effect on the production of Lipoxygenase (LO) metabolite, 5-HETE in guinea pig peritoneal polymorphonuclear neutrophils at 30 uM concentration. A digest of the protocol: as §1
Test [3] is filed under the species Cavia porcellus. Description: Tested for effect on the production of cyclooxygenase (COX) metabolite, PGE-2 (prostaglandin E2) of arachidonic acid in guinea pig peritoneal polymorphonuclear neutrophils at 30 uM concentration. A digest of the protocol: as §1
The species entered for test [4] is Cavia porcellus. Description: Tested for effect on the production of cyclooxygenase (COX) metabolite, TXB2 of arachidonic acid in guinea pig peritoneal polymorphonuclear neutrophils at 30 uM concentration. A digest of the protocol:
as §1

Test [5] concerns Rattus norvegicus. Description: Antiinflammatory activity was assessed by the ability to improve the adjuvant induced arthritis in left secondary lesion in rats at oral doses, 33 mg/kg (volume change in the injected paw measured from day 9 to day 18).
Test [6] has as its system Rattus norvegicus. Description: Antiinflammatory activity was assessed by the ability to improve the adjuvant induced arthritis in right primary lesion in rats at oral doses, 33 mg/kg (volume change in the injected paw measured from day 0 to day 8). A digest of the protocol: (§2)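 Female Sprague–Dawley rats (150–170 g), six per group. Arthritis induced by subcutaneous plantar injection of 0.125 mg killed tubercle bacillus in liquid paraffin into the right hind paw. Dosing was 33 mg/kg orally, daily for 14 days, starting the day before adjuvant. Paw volumes were measured by mercury plethysmography every 2–3 days over 18 days. Primary lesion: right paw, days 0–8. Secondary lesions: right and left (uninjected) paws, days 9–18. Areas under the time-course curves were compared with controls by ANOVA.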

The subject of test [7] is Rattus norvegicus. Description: Ability to improve the adjuvant induced arthritis in right secondary lesion in rats at oral doses, 33 mg/kg. The method in brief: as §2
The species entered for test [8] is Rattus norvegicus. As to the kind of experiment: Antiinflammatory activity was assessed improvement of adjuvant induced arthritis in rats, determined by joint mobility of the paw. Also noted: concentration or dose not given beside the values. A digest of the protocol: (§3)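 Adjuvant arthritis was induced in female Sprague–Dawley rats (150–170 g, groups of six) by right-hind-paw plantar injection of killed tubercle bacillus in paraffin. Treatment was 33 mg/kg orally, daily for 14 days, starting the day before adjuvant. Joint involvement was scored as the angle through which the hind paws moved easily, given as percent change versus nontreated controls.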

For test [9], the species on record is Cavia porcellus. Description: Tested for effect on the production of cyclooxygenase (COX) metabolite, PGF2-alpha (prostaglandin F2-alpha) of arachidonic acid in guinea pig peritoneal polymorphonuclear neutrophils at 30 uM concentration. The method in brief:
as §1

Test [10] has as its system Rattus norvegicus. As to the kind of experiment: Antiinflammatory activity was assessed by the ability to improve the adjuvant induced arthritis in left secondary lesion in rats at oral doses, 33 mg/kg (volume change in the uninjected paw measured from day 9 to day 18). A digest of the protocol: as §2
In test [11] the test system is Rattus norvegicus. As to the kind of experiment: Antiinflammatory activity was assessed by the ability to improve the adjuvant induced arthritis rats was determined by joint mobility of the paw at oral doses, 33 mg/kg. The method in brief: as §3
The species entered for test [12] is Cavia porcellus. Description: Tested for effect on the production of Lipoxygenase (LO) metabolite, 5,12-diHETE in guinea pig peritoneal polymorphonuclear neutrophils at 30 uM concentration; ND = no data. A digest of the protocol: as §1
Test [13] is filed under the species Cavia porcellus. As to the kind of experiment: Tested for effect on the production of Lipoxygenase (LOX) metabolite, 5-HETE in guinea pig peritoneal polymorphonuclear neutrophils at 30 uM concentration. A digest of the protocol: as §1
For test [14], the species on record is Rattus norvegicus. Description: Antiinflammatory activity was assessed by the ability to improve the adjuvant induced arthritis in left secondary lesion in rats (volume change in the […] to day 18).
The species named for test [15] is Rattus norvegicus. As to the kind of experiment: Antiinflammatory activity was assessed by the ability to improve the adjuvant induced arthritis in right primary lesion in rats(volume change in the injected paw measured from day 0 to day 8). The method in brief:
as §2

For test [16], the species on record is Rattus norvegicus. As to the kind of experiment: Antiinflammatory activity was assessed by the ability to improve the adjuvant induced arthritis in right secondary lesion in rats (volume change in the injected paw measured from day 9 to day 18). The method in brief: as §2

Regarding `CC(C(=O)O)c1cc(C(=O)c2ccccc2)ccc1O` (stereo unspecified), the Reduction is listed as -55% in test [1]; -27% in test [2]; 77% in test [3]; 75% in test [4]; 61% in test [5]; 30% in test [6]. In addition, the Reduction in [7] was 37%; in [8], 38%; in [9], 52%.

For the compound `O=C(O)Cc1cc(C(=O)c2cccs2)ccc1O`, the Reduction is listed as -62% in [1]; -72% in test [2]; 74% in [3]; 89% in [4]; 11% in [6]; 20% in test [7]. The Reduction in test [8] worked out at 1%; in [9], 74%; in test [10], 10%.

On to `O=C1Oc2ccc(C(=O)c3cccs3)cc2/C1=C/c1ccc(C(F)(F)F)cc1`, for which the Reduction in test [1] was 68%; in test [2], 67%; in test [3], 79%; in test [4], 95%; in [5], 15%; in test [6], 3%. Besides, the Reduction in test [7] was 19%; in test [8], 4%; in test [9], 67%.

On to `C=CCc1cc(C(=O)c2cccs2)cc2c1OC(=O)C2C` (stereo unspecified), for which the Reduction in [1] is recorded as -24%; in test [2], 14%; in test [3], 88%; in [4], 93%; in test [5] it was 17%; in test [6], 1%. Moreover, the Reduction was 6% in test [7], 5% in test [8] and 77% in [9].

Consider `CC1C(=O)Oc2ccc(C(=O)c3ccc(F)cc3)cc21` (stereo unspecified), for which the Reduction in [1] is listed as -25%; in test [2] it was 6%; in test [3], 46%; in [4], 76%; in test [5] it was 31%; in test [6], 5%. Besides, the Reduction in test [7] is on record as 10%; in test [8] it was -1%; in [9], 47%.

In the case of `CCC(CC)(C(=O)O)c1cc(C(=O)c2cccs2)ccc1O`, the Reduction in test [1] is -18%; in [2], -21%; in test [3] it was 54%; in test [4] it was 90%; in test [5], 45%; in [6], 6%. For the same compound, the Reduction in test [7] is reported as 22%; in [8], 38%; in test [9] it was 50%.

Consider `CCCCC1C(=O)Oc2ccc(C(=O)c3cccs3)cc21` (stereo unspecified), for which the Reduction was 61% in test [1]; 73% in test [2]; 68% in test [3]; 89% in test [4]; -55% in test [5]; 4% in [6]. In addition, the Reduction in [7] is -22%; in [8], -1%; in [9], 62%.

On to `CCC1(CC)C(=O)Oc2ccc(C(=O)c3cccs3)cc21`, for which the Reduction was -7% in [1]; 2% in [2]; 62% in [3]; 90% in test [4]; 41% in test [5]; 18% in [6]. Further, the results for the Reduction in test [7], in test [8] and in [9] were 17%, 23% and 48%, respectively.

Take `O=C1Oc2ccc(C(=O)c3cccs3)cc2/C1=C/c1ccccc1`: the Reduction was -10% in test [1]; -18% in test [2]; 81% in test [3]; 92% in test [4]; 76% in test [5]; 21% in test [6]. Also, the Reduction in [7] was determined as 48%; in test [11] it was 46%; in test [9] it was 60%.

For the compound `C=CCOc1ccc(C(=O)c2cccs2)cc1C(C)C(=O)O` (stereo unspecified), the Reduction is -21% in test [12]; -25% in test [2]; 6% in [3]; 62% in test [4]; 3% in test [5]; 18% in [6]. Also, the Reduction in [7] is given as -8%; in test [8], -14%; in [9], 11%.

As for `CC(C(=O)O)c1cc(C(=O)c2ccco2)ccc1O` (stereo unspecified), the Reduction in [1] was -17%; in test [2], -14%; in test [3], 87%; in test [4] it was 87%; in [5], 13%; in test [6], -31%. The Reduction in test [7] is -5%; in test [8], 7%; in test [9], 61%.

Take `O=C(c1ccc2c(c1)C(C(=O)Nc1ccccc1)C(=O)O2)c1cccs1` (stereo unspecified): the Reduction came out at 85% in [1]; 94% in [2]; 93% in test [3]; 93% in [4]; 25% in test [5]; 8% in [6]. Also, the Reduction in test [7] turned out to be 6%; in test [8], 1%; in test [9], 86%.

As to `CC1C(=O)Oc2ccc(C(=O)c3cccs3)cc21` (stereo unspecified), the Reduction came out at 39% in test [1]; 37% in test [2]; 61% in [3]; 67% in [4]; 48% in [5]; 31% in [6]. The figures for the Reduction in test [7], in test [8] and in test [9] were 40%, 31% and 15%, respectively.

As for `NC1=NN(c2cccc(C(F)(F)F)c2)CC1` [BW-755C], the Reduction worked out at 40% in test [1]; 79% in test [3]; 90% in test [4]; 45% in test [13]; 82% in test [9].

Consider `COc1ccc2c(c1)c(CC(=O)O)c(C)n2C(=O)c1ccc(Cl)cc1` [INDOMETHACIN], for which the Reduction in test [1] was -81%; in test [2], -12%; in test [3] it was 84%; in test [4] it was 91%; in test [14], 77%; in test [15], 37%. Besides, the Reduction worked out at 56% in test [16], 91% in test [8] and 70% in [9].
